Measured values gathered from unrelated publications.
Compare with care: the assays were run in different laboratories.
Chymotrypsinogen A: Chymotrypsinogen A (Bos taurus, UniProt P00766)
KRAS G12D: GTPase KRas (KRAS, Homo sapiens, UniProt P01116, G12D)
CDK4: Cyclin-dependent kinase 4 (CDK4, Homo sapiens, UniProt P11802)
Flap endonuclease 1: Flap endonuclease 1 (Homo sapiens, UniProt P39748)
CHRM2: Muscarinic acetylcholine receptor M2 (CHRM2, Homo sapiens, UniProt P08172)

SMILES | target | effect on | mode | technique | setting | IC50 [µM]
O=c1oc(-c2cccc(F)c2)ns1 | Chymotrypsinogen A | enzyme activity | inhibitor |  |  | 2.67
O=C1C(=O)N(Cc2cc3ccccc3s2)c2ccc(I)cc21 | Chymotrypsinogen A | enzyme activity | inhibitor |  |  | 1000
CC[C@H](C)[C@@H]1NC(=O)[C@H](Cc2ccc(-c3ccccc3)cc2)NC(=O)[C@H](CC2CCCCC2)NC(=O)[C@@H]2[C@@H](c3ccccc3)CCN2C(=O)[C@@H](NC(=O)[C@H](CCCNC(=N)N)NC(=O)[C@H](CCCNC(=N)N)NC(C)=O)CSSC[C@@H](C(=O)N[C@@H](CCCNC(=N)N)C(=O)N[C@@H](CCCNC(=N)N)C(N)=O)NC(=O)[C@H](C(C)C)NC(=O)[C@@H]2CCCN2C(=O)[C@H](CC(=O)O)NC(=O)[C@H](Cc2ccc(O)cc2)NC(=O)[C@H](CO)NC1=O | KRAS G12D | enzyme activity | inhibitor | TR-FRET |  | 0.02
CCOC(=O)[C@H]1Cc2c(cc([N+](=O)[O-])cc2[N+](=O)[O-])[C@@H](O)[C@@]12C(=O)Nc1c(F)cccc12 | CDK4 | cell-free assay | inhibitor | TR-FRET |  | 0.99
O=C(Nc1cc[c]([Sb](=[O])([OH])[OH])cc1)c1ccccc1 | Flap endonuclease 1 | enzyme activity | inhibitor | fluorescence | with preincubation | 18
CN1CCC(=C2c3ccccc3CCc3cccnc32)CC1 | CHRM2 | ligand displacement |  | radioligand |  | 0.064
CCOC(=O)CCCc1cc[c]([Sb](=[O])([OH])[OH])cc1 | Flap endonuclease 1 | enzyme activity | inhibitor | fluorescence | with preincubation | 1.7
c1ccc(-c2c[nH]c3ncnc(N4CCOCC4)c23)cc1 | Serine/threonine-protein kinase 3 (STK3, Homo sapiens, UniProt Q13188) | enzyme activity | inhibitor | ADP detection |  | 0.127
CC[C@@H](C)[C@H]1NC(=O)[C@H](Cc2ccc(-c3ccccc3)cc2)NC(=O)[C@H](CC(C)C)NC(=O)[C@@H]2[C@@H](c3ccccc3)CCN2C(=O)[C@H](NC(=O)[C@@H](CCCNC(=N)N)NC(=O)[C@@H](CCCNC(=N)N)NC(C)=O)CSCSC[C@@H](C(=O)N[C@H](CCCNC(=N)N)C(=O)N[C@H](CCCNC(=N)N)C(N)=O)NC(=O)[C@H](C(C)C)NC(=O)[C@@H]2CCCN2C(=O)[C@H](CC(=O)O)NC(=O)[C@H](Cc2ccc(O)cc2)NC(=O)[C@@](C)(CO)NC1=O | KRAS G12D | enzyme activity | inhibitor | TR-FRET |  | > 11.1
Cc1cc(SCc2sc(-c3ccc(C(F)(F)F)c(F)c3)nc2C)ccc1OCC(=O)O | Thyroid hormone receptor alpha (THRA, Homo sapiens, UniProt P10827) | reporter gene | antagonist | luciferase |  | 31.4
Cc1[nH]ncc1-c1cc2nc([C@@H]3CC4CCN3CC4)[nH]c(=O)c2s1 | Cell division cycle 7-related protein kinase (CDC7, Homo sapiens, UniProt O00311) | enzyme activity | inhibitor |  |  | 0.00175
[O]=[Sb]([OH])([OH])[c]1ccccc1 | Flap endonuclease 1 | enzyme activity | inhibitor |  | with preincubation | 130
CC[C@H](C)[C@@H]1NC(=O)[C@H](Cc2ccc(-c3ccccc3)cc2)NC(=O)[C@H](CC(C)C)NC(=O)[C@@H]2CCCN2C(=O)[C@@H](NC(=O)[C@H](CCCNC(=N)N)NC(=O)[C@H](CCCNC(=N)N)NC(C)=O)CSSC[C@@H](C(=O)N[C@@H](CCCNC(=N)N)C(=O)N[C@@H](CCCNC(=N)N)C(N)=O)NC(=O)[C@H](C(C)C)NC(=O)[C@@H]2CC[C@H](c3ccccc3)N2C(=O)[C@H](CC(=O)O)NC(=O)[C@H](Cc2ccc(O)cc2)NC(=O)[C@H](CO)NC1=O | KRAS G12D | enzyme activity | inhibitor | TR-FRET |  | 0.094
COc1cccc(-c2nsc(=O)o2)c1 | Chymotrypsinogen A | enzyme activity | inhibitor |  |  | 2.19
CC(C)C[C@H](NC(=O)[C@H](Cc1ccccc1)NC(=O)c1cnccn1)B(O)O | GZMA (Homo sapiens, UniProt P12544) | enzyme activity | inhibitor |  |  | 11.9
CCOC(=O)[C@H]1Cc2c(cc([N+](=O)[O-])cc2[N+](=O)[O-])[C@@H](O)[C@@]12C(=O)Nc1ccc([N+](=O)[O-])cc12 | CDK4 | cell-free assay | inhibitor | TR-FRET |  | 3.31
COc1cc(C(=O)N2CC[C@@H](O)[C@@H](N)C2)cc2nc(-c3cc4ccccc4n3CC3CC3)n(C)c12 | CHRM2 | calcium signal | antagonist | fluorescence |  | > 15.8
CCOC(=O)[C@H]1Cc2c(cc([N+](=O)[O-])cc2[N+](=O)[O-])[C@@H](O)[C@@]12C(=O)Nc1ccc(F)cc12 | CDK4 | cell-free assay | inhibitor | TR-FRET |  | 1.1
O=C(O)c1cc[c]([Sb](=[O])([OH])[OH])cc1[N+](=O)[O-] | Flap endonuclease 1 | enzyme activity | inhibitor | fluorescence | with preincubation | 1.2
CCOC(=O)[C@H]1Cc2c(cc([N+](=O)[O-])cc2[N+](=O)[O-])[C@@H](O)[C@@]12C(=O)Nc1ccc(Br)cc12 | CDK4 | cell-free assay | inhibitor | TR-FRET |  | 0.32
O=C1O[C@H]2[C@@H]3OC(=O)c4cc(O)c(O)c(O)c4-c4c(O)c(O)c5oc(=O)c6c(c(O)c(O)c7oc(=O)c4c5c76)-c4c(cc(O)c(O)c4O)C(=O)OC[C@H]3OC(O)[C@@H]2OC(=O)c2cc(O)c(O)c(O)c2-c2c1cc(O)c(O)c2O (mixture of isomers) | Genome polyprotein, protease (Hepatitis C virus genotype 1b, UniProt Q9WMX2) | enzyme activity | inhibitor | fluorescence |  | < 0.1
CCOC(=O)[C@H]1Cc2c(cc([N+](=O)[O-])cc2[N+](=O)[O-])[C@@H](O)[C@@]12C(=O)Nc1ccc(Cl)cc12 | CDK4 | cell-free assay | inhibitor | TR-FRET |  | 0.78
CC(C)C[C@H](NC(=O)[C@H](Cc1ccccc1)NC(=O)[C@H](Cc1ccc(O)cc1)NC(=O)CNC(=O)[C@H](CCCCN)NC(=O)[C@H](CO)NC(=O)[C@H](CCC(N)=O)NC(=O)CNC(=O)[C@@H](NC(=O)[C@H](CO)NC(=O)[C@@H]1CCCN1C(=O)[C@H](CO)NC(=O)[C@H](CCC(N)=O)NC(=O)[C@H](Cc1ccc(O)cc1)NC(=O)[C@H](CCC(=O)O)NC(=O)[C@H](C)NC(=O)[C@H](CCCCN)NC(=O)[C@@H](N)Cc1ccccc1)C(C)C)C(=O)N[C@@H](Cc1ccccc1)C(=O)N[C@@H](CCCNC(=N)N)C(=O)N1CCC[C@H]1C(=O)N[C@@H](CCCNC(=N)N)C(=O)N[C@@H](CC(N)=O)C(N)=O | Neuromedin-U receptor 1 (Mus musculus, UniProt O55040) | ligand displacement |  | radioligand |  | 2.51e-05
